# Bioassay records from PubChem.
# Only some compounds are listed: those with a hit (about 1.7% of all), similar ones and a draw of the others.
# PREPL inhibitor – inhibits the human prolyl oligopeptidase-like enzyme; Q4J6C6; recombinant PREPL, fluorescence polarization activity-based probe; inhibition, % at 5.96 µM; 0.68% of 320,000 active;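 also: 0% = enzyme with DMSO and 100% = wells lacking enzyme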
# Apaf-1 inh – inhibitors of human Apaf-1 apoptosome | O14727 | reconstituted apoptosome caspase-3 activity, DEVD-Rh110 fluorescence | inhibition, % at 20 µM | 0.71% of 330,000 active; active = inhibition of at least 40% at 20 µM;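 also: plate controls were DMSO wells for no effect and DEVD-CHO caspase inhibitor wells for full effect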
#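 Assay system – apoptosome proteins · Medium – Hepes buffer, pH 7.5 · Also added – cytochrome c with DEVD-Rh110 · Timing – 30 min compound preincubation, 50 min activation, room temperature · Detection – Rh110 fluorescence, excitation 480 nm, emission 540 nm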
# UBC13 polyUb – human UBC13 polyubiquitination inhibition; P61088; UBC13 polyubiquitin chain formation, TR-FRET; inhibition, % at 20 µM; 0.47% of 330,000 active; in the data active = inhibition above about 45%, passing the limit was not always enough
# Target sequence (P61088 whole entry, looked up): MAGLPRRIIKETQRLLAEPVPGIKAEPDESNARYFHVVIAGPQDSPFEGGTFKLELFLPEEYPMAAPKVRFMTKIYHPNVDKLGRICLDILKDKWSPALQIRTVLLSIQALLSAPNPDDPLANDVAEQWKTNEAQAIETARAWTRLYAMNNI
# EBNA-1 inh – blocks EBNA-1 binding to DNA; EBNA-1 DNA binding, fluorescence polarization; inhibition, % at 14.8 µM; 0.34% of 300,000 active; in the data active = inhibition above about 28%
# ZTA DNA inh – blocks Epstein-Barr virus ZTA, an EBNA-1 counter-screen; ZTA-DNA binding, fluorescence polarization; inhibition, % at 11 µM; 0.15% of 320,000 active; in the data active = inhibition above about 33%
# Target sequence (P03206 whole entry, looked up): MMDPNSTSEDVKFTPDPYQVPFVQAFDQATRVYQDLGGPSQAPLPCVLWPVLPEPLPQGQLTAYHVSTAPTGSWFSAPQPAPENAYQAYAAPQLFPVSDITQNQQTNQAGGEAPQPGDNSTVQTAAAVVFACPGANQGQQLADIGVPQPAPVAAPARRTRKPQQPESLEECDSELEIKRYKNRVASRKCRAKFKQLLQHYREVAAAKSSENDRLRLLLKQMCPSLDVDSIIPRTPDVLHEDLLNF
# PREPL inh cf – confirmation of human PREPL enzyme inhibitors; shares compounds with PREPL inhibitor; recombinant PREPL, fluorescence polarization activity probe; inhibition, % at 5.96 µM; 67% of 2,000 active; AID 2803;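 also: 0% = protein with DMSO and 100% = wells lacking protein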
# An asterisk follows results filed as active; nt = no result shown; + = active, no number. Rule as the data show it, unless noted: active = inhibition above about 43%; inactive = the rest.
SMILES,PREPL inhibitor,Apaf-1 inh,UBC13 polyUb,EBNA-1 inh,ZTA DNA inh,PREPL inh cf
O=C(CSc1ncn(-c2ccccc2)n1)Nc1nc(-c2ccccc2)cs1,-74,0,8,16,0,nt
CN1Cc2c(N3CCOCC3)nc3sc(C(=O)c4ccccc4)c(N)c3c2CC1(C)C,61*,4,8,-4,11,64*
Nc1ccc2ncccc2c1N,47*,nt,nt,-5,-19,46*
O=C(O)c1ccccc1CSc1nc2ccccc2[nH]1,-3,1,1,-7,-23,nt
O=C1CC(c2ccccc2)CC(O)=C1C=NC1CCCCC1 (stereo not given),-4,-6,8,-6,-2,nt
C=CCn1c(N2CCN(c3ccc(OC)cc3)CC2)nc2c1c(=O)[nH]c(=O)n2C,49*,-5,12,11,25,38
CC(=O)N1CCN(c2ccc(NCc3ccc(C)cc3)cc2)CC1,74*,0,5,-7,16,46*
Cn1c(=S)[nH]c2cccnc21,2,-5,7,2,-1,nt
CC(C)(C)c1cc(NC(=O)COC(=O)c2nccnc2N)n(-c2ccccc2)n1,3,0,11,-4,4,nt
N#C/C(=C1/CCCCCN1)c1nc2ccccc2s1,-8,10,-3,11,2,nt
Cc1c(C(=O)NNC(=O)c2ccccc2O)oc2ccc(Br)cc12,37,nt,nt,13,2,nt
COc1ccc(CSc2ccc(-c3nc4ccccn4c3NCc3ccccc3)cc2OC)cc1,49*,15,4,-1,10,41
C[C@]12c3[nH]c4ccc(Cl)cc4c3CCN1C(=O)[C@@H](CC(=O)NCCN1CCOCC1)C[C@@H]2C(=O)N1CCOCC1,nt,6,nt,nt,nt,nt
Nc1[nH]n2c(=O)c3c(nc2c1N=Nc1ccc(Cl)cc1)CCCC3,51*,19,-112,-3,-9,68*
CCCc1ccc(OCc2ccc(C(=O)N3CCSCC3)o2)cc1,2,16,3,-3,0,nt
Cc1[nH]c2ccccc2c1C(c1ccncc1)N1CCN(c2ccccn2)CC1 (stereo not given),+,13,-2,-5,6,13
C[C@H](CO)N1C[C@H](C)[C@@H](CN(C)C(=O)Nc2ccc(C(F)(F)F)cc2)Oc2ccc(NS(=O)(=O)c3ccc(F)cc3)cc2C1=O,46*,25,2,nt,nt,41
C[C@H](CO)N1C[C@H](C)[C@@H](CN(C)C(=O)Nc2ccc(C(F)(F)F)cc2)Oc2ccc(NS(=O)(=O)c3ccccc3)cc2C1=O,46*,22,4,nt,nt,45*
O=C(O)c1cc2c(ccc3ccccc32)o1,7,-25,6,11,-1,nt
CC#C[C@]1(O)CC[C@H]2[C@@H]3CCC4=CC(=O)CCC4=C3[C@@H](c3ccc(N(C)C)cc3)C[C@@]21C,50*,18,-12,-5,2,46*
O=C(Nc1ccccc1-c1ccccc1)c1ccccc1,10,14,-12,-8,0,nt
COc1ccc2c3c(cccc13)C(=O)N(O)C2=O,4,nt,nt,-1,14,nt
Cc1c(NC(=O)c2ccc(S(=O)(=O)N3CC(C)OC(C)C3)cc2)c(=O)n(-c2ccccc2)n1C (stereo not given),1,-16,-6,-6,-4,nt
CC(Nc1nc(-c2ccc(F)cc2)cs1)c1nc2cc(Cl)c(N3CCCCC3)cc2n1CCOCCO (stereo not given),55*,31,1,3,1,50*
COCCCNC(=O)c1cn(CC(C)C)c(=O)c2c1c1ccccc1n2C,-8,3,30,-14,0,nt
